Data taken from ChEMBL document CHEMBL1121738, “Mesoionic purinone analogues as inhibitors of cyclic-AMP phosphodiesterase: a comparison of several ring systems” (J Med Chem, 1981).

Columns and labels:
[1] = Inhibitory activity against phosphodiesterase using 1 uM cyclic-AMP as substrate in bovine heart; parameters: species or system Bos taurus; details: read-out: I50
In short: (§1)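 Commercial bovine heart phosphodiesterase assayed by the Klee method with 1 μM cyclic-AMP substrate. Poorly soluble inhibitors were predissolved in 95% ethanol, giving 2.5% ethanol final. I50 was taken from a plot of V0/V against inhibitor concentration as the concentration where V0/V = 2. Five concentrations spanning 25–75% inhibition were used, and each I50 was repeated at least three times; ± standard error.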

[2] = organism: Bos taurus; experiment: Relative potency of compound to that of theophylline against phosphodiesterase from bovine heart
In short: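 Klee-method assay of commercial bovine heart phosphodiesterase with 1 μM cyclic-AMP; some inhibitors were dissolved in 95% ethanol (2.5% final). I50 came from V0/V versus concentration plots (V0/V = 2), using five concentrations and at least three repeats. Each value is expressed relative to the I50 of a theophylline control (= 1.0) run with or without ethanol to match.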

[3] = organism: Bos taurus; experiment: Inhibition of bovine heart phosphodiesterase at 1000 uM using 1 uM cyclic-AMP
In short: (§2)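 Percent inhibition of commercial bovine heart phosphodiesterase at the single stated inhibitor concentration, measured by the Klee method with 1 μM cyclic-AMP substrate. Some compounds were dissolved in 95% ethanol, giving 2.5% final ethanol, before dilution with buffer.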

[4] = organism: Bos taurus; experiment: Inhibition of bovine heart phosphodiesterase using 1 uM cyclic-AMP; in short: as §1
[5] = Inhibition of bovine heart phosphodiesterase using 1 uM cyclic-AMP with ethanol; parameters: species or system Bos taurus; details: read-out: I50
In short: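 Commercial bovine heart PDE, assayed by the Klee method with 1 μM cyclic-AMP substrate. Inhibitors were dissolved in 95% ethanol and diluted with buffer to 2.5% ethanol final. V0/V was plotted against inhibitor concentration, and I50 was taken where V0/V = 2. Five inhibitor concentrations spanning 25-75% inhibition were used, each I50 was run at least three times, and values are expressed relative to an ethanol-containing theophylline control (= 1.0) ± standard error.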

[6] = Inhibition of bovine heart phosphodiesterase using 1 uM cyclic-AMP (Insoluble); parameters: species or system Bos taurus; in short: as §1
[7] = organism: Bos taurus; experiment: Inhibition of bovine heart phosphodiesterase at 2000 uM using 1 uM cyclic-AMP; in short: as §2
[8] = organism: Bos taurus; experiment: Inhibition of bovine heart phosphodiesterase at 3000 uM using 1 uM cyclic-AMP
In short: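 Commercial bovine heart cyclic-AMP phosphodiesterase assayed by the Klee method with 1 μM cyclic-AMP substrate. Poorly soluble compounds were dissolved in 95% ethanol (2.5% final) before dilution with buffer. Activity is read as percent inhibition at a single inhibitor concentration.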

[9] = organism: Bos taurus; experiment: Inhibition of bovine heart phosphodiesterase at 1500 uM using 1 uM cyclic-AMP; in short: as §2

IC50 [1]	Relative potency [2]	SMILES	other results
13 µM	31.7	CCC1C(=O)N2C=CSC2=[N+](Cc2ccc(-c3ccccc3)cc2)C1=O (centres undefined)	
		O=C1CC(=O)[N+](c2ccccc2)=C2SC=CN12	inhibition [3]: < 40%
		CCC1C(=O)N2CCSC2=[N+](CC)C1=O (centres undefined)	inhibition [4]: 38%
1160 µM	0.4	CC[N+]1=C2SC=NN2C(=O)C(C)C1=O (centres undefined)	
210 µM	2	CCC1C(=O)N2C=CC=CC2=[N+](CC2CCCCC2)C1=O (centres undefined)	
1100 µM	0.4	C[N+]1=C2SC=NN2C(=O)CC1=O	
858 µM	0.3	CCC1C(=O)N(CC)c2scc[n+]2C1=O (centres undefined)	
		C[N+]1=C2SC=CN2C(=O)CC1=O	inhibition [3]: < 40%
1390 µM	0.2	CCC1C(=O)N2CCSC2=[N+](CC2CC2)C1=O (centres undefined)	
		CCC1C(=O)N=C2SC=NN2C1=O (centres undefined)	I50 [6]: Insoluble
396 µM	0.7	CCC1C(=O)N2C=CSC2=[N+](CC2CC2)C1=O (centres undefined)	
323 µM	1.3	CCC1C(=O)N2C=CSC2=[N+](Cc2cc(OC)cc(OC)c2)C1=O (centres undefined)	
		CCC1C(=O)N2N=CN(C)C2=[N+](C)C1=O (centres undefined)	inhibition [7]: < 30%
305 µM	1.4	CCC1C(=O)N2C=CSC2=[N+](Cc2ccccc2Cl)C1=O (centres undefined)	
191 µM	2.2	CC1C(=O)N2N=CSC2=[N+](Cc2ccccc2)C1=O (centres undefined)	
		CCC1C(=O)N2C=CN(C)C2=[N+](CC)C1=O (centres undefined)	inhibition [8]: < 30%
319 µM	0.9	CC1C(=O)N2C=CSC2=[N+](CC2CC2)C1=O (centres undefined)	
1670 µM	0.2	CCC1C(=O)N2C=CC=NC2=[N+](C)C1=O (centres undefined)	
		CC1C(=O)N2N=CN(C)C2=[N+](C)C1=O (centres undefined)	inhibition [7]: < 30%
2050 µM	0.1	O=C1CC(=O)[N+](CC2CC2)=C2SCCN12	
774 µM	0.5	CC[N+]1=C2SC=NN2C(=O)CC1=O	
		CCC1C(=O)N2CCSC2=[N+](CC(C)C)C1=O (centres undefined)	inhibition [9]: 39%
		CCC1C(=O)N=C2SC=CN2C1=O (centres undefined)	I50 [6]: Insoluble

IC50 [1]	Relative potency [2]	SMILES	other results
		CCC1C(=O)N(C)C2SC=CN2C1=O (centres undefined)	inhibition [3]: < 40%
951 µM	0.3	CC[N+]1=C2SC=CN2C(=O)C(C)C1=O (centres undefined)	
		CCC1C(=O)N2C=CSC2=[N+](c2ccccc2)C1=O (centres undefined)	inhibition [3]: < 40%
988 µM	0.3	CC[N+]1=C2SC=CN2C(=O)CC1=O	
52 µM	7.9	CC[N+]1=C2SC=NN2C(=O)C(Cc2ccccc2)C1=O (centres undefined)	
1260 µM	0.2	CC1C(=O)N2CCSC2=[N+](CC2CC2)C1=O (centres undefined)	
		CC[N+]1=C2N(C)C=CN2C(=O)C(C)C1=O (centres undefined)	inhibition [8]: < 30%
498 µM	0.6	CCC1C(=O)N2C=CSC2=[N+](CC(C)C)C1=O (centres undefined)	
208 µM	2	CCC1C(=O)N2C=CSC2=[N+](Cc2cccc(Cl)c2)C1=O (centres undefined)	
168 µM	2.5	CC[N+]1=C2SC=CN2C(=O)C(Cc2ccccc2)C1=O (centres undefined)	
		CCC1C(=O)N=C2N=CC=CN2C1=O (centres undefined)	inhibition [7]: 22%
555 µM	0.7	CCC1C(=O)N2N=CSC2=[N+](CC)C1=O (centres undefined)	
191 µM	2.2	CCC1C(=O)N2C=CSC2=[N+](Cc2ccc(Cl)cc2)C1=O (centres undefined)	
		CC1C(=O)N2C=CSC2=[N+](c2ccccc2)C1=O (centres undefined)	inhibition [3]: < 40%
308 µM	1.3	O=C1CC(=O)[n+]2ccsc2N1Cc1cccc(Cl)c1	
261 µM	1.6	CCC1C(=O)N2C=CSC2=[N+](Cc2ccc3c(c2)OCO3)C1=O (centres undefined)	
495 µM	0.6	O=C1CC(=O)[N+](CC2CC2)=C2SC=CN12	
		CC1C(=O)N(C)C2SC=CN2C1=O (centres undefined)	inhibition [3]: < 40%
1710 µM	0.2	CCCC1C(=O)N2N=CN(C)C2=[N+](C)C1=O (centres undefined)	
		CN1C=NN2C(=O)CC(=O)[N+](C)=C12	inhibition [7]: < 30%
127 µM	3.2	CCC1C(=O)N2C=Cc3ccccc3C2=[N+](CC)C1=O (centres undefined)	
430 µM	0.9	CCC1C(=O)N2C=CSC2=[N+](Cc2ccccc2)C1=O (centres undefined)	
532 µM	0.7	COc1ccc(C[N+]2=C3SC=CN3C(=O)C(C)C2=O)cc1 (centres undefined)	

SMILES	IC50 [1]	Relative potency [2]	other results
Cn1c(=O)c2nc[nH]c2n(C)c1=O [THEOPHYLLINE]	286 µM		IC50 [5]: 412 µM
Cn1c(=O)c2[nH]cnc2n(C)c1=O		1	
